A short description of experiment [1]: Inhibition of calcineurin.
Experiment [2] can be described thus: Inhibition of PP1c. In outline:
(§1)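 Enzyme source was purified catalytic subunits of protein phosphatases PP-1 and PP-2A. Results are reported as IC50.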

Experiment [3] can be described thus: Inhibition of PP2A. In outline: as §1

By IC50 is commonly meant the midpoint of a concentration-inhibition curve.

Active and inactive are the calls of the source. No cut-off for these calls is given here.

For `CC(C)CCN1CC=C(CCCC(CC[C@@]2(C)C3=CCCC(C)(C)[C@@H]3CC[C@H]2C)COS(=O)(=O)O)C1=O` (stereo partly specified) [IREGULARASULFATE], in experiment [1], the half-inhibitory concentration (IC50) stood at 59 µM. As for `C[C@@H]1CC[C@@H]2C(=CCCC2(C)C)[C@]1(C)CCC(CCCc1ccoc1)COP(=O)(O)O` (stereo partly specified), the IC50 in experiment [1] amounted to 230 µM; in experiment [2], 36 µM. With `CC1=CCCC(C)(C)C1CC/C(C)=C/CCC(CO)CCCc1ccoc1` (stereo unspecified), the result in experiment [1] was inactive.

As to `C[C@@H]1CC[C@@H]2C(=CCCC2(C)C)[C@]1(C)CCC(CCCc1ccoc1)COS(=O)(=O)O` (stereo partly specified), the results for the concentration for half-maximal inhibition (IC50) in experiment [1], in experiment [2] and in experiment [3] were 69 µM, 64 µM and 140 µM, respectively. In the case of `CC1=CCCC(C)(C)C1CC/C(C)=C/CCC(CCCc1ccoc1)COS(=O)(=O)O` (stereo unspecified) [HIPPOSULFATE C], the half-inhibitory concentration (IC50) in experiment [1] was found to be 66 µM; in experiment [2], 71 µM; in experiment [3] it was 130 µM. For the compound `CC1=CCCC(C)(C)C1CC/C(C)=C/CCC(CCCc1ccoc1)COP(O)(O)=S` (stereo unspecified), the IC50 in experiment [1] amounted to 70 µM.

The values above are taken from ChEMBL document CHEMBL1141340, “Protein phosphatase inhibitors isolated from Spongia irregularis collected in Papua New Guinea” (J Nat Prod, 2007).
